Results from paper PMC3680915 (Biochemistry, 2013).
Entries after “also recorded” stand apart in the source; their conditions may differ.

Experiments:
Format in all cases: biochemical, bovine
[1] = molecular target: T1, NADH:ubiquinone oxidoreductase (complex I) (Bos taurus, UniProt P25708); experiment: NADH:APAD+ transhydrogenation
[2] = molecular target: T1, NADH:ubiquinone oxidoreductase (complex I); experiment: NADH:FeCN oxidoreduction; conditions: 0.1 mM NADH, 1 mM FeCN, pH 7.5, 32 °C
[3] = molecular target: T1, NADH:ubiquinone oxidoreductase (complex I); experiment: NADH:HAR oxidoreduction
[4] = molecular target: T1, NADH:ubiquinone oxidoreductase (complex I); experiment: Kinetic isotope effect in NAD; conditions: 1 mM FeCN, pH 7.5, 32 °C
[5] = molecular target: T1, NADH:ubiquinone oxidoreductase (complex I); experiment: Kinetic isotope effect in NAD; conditions: 3.5 mM HAR, pH 7.5, 32 °C
Method in brief: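 Bovine heart complex I with hexaammineruthenium(III) as acceptor, at 32 °C. Donor concentration series used NADH, [4R-2H]NADH, [4S-2H]NADH, APADH and [4S-2H]APADH in 20 mM Tris-HCl pH 7.5. pH dependence was measured with NADH versus [4S-2H]NADH at 0.1 mM. Reactions were enzyme-initiated and read at 340–380 nm (ε 4.81 mM–1 cm–1). Background-subtracted initial rates over ~15 s; mean of ≥3 measurements.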

NC(=O)c1ccc[n+]([C@@H]2O[C@H](COP(=O)([O-])O)[C@@H](O)[C@H]2O)c1 [NMN^+, nicotinamide mononucleotide]
IC50 for inhibition of the APAD+ reaction ([1]; 0.1 mM NADH, 1 mM APAD+, pH 7.5, 32 °C): does not inhibit; also recorded: no inhibition | IC50 for inhibition of the FeCN reaction [2]: does not inhibit; also recorded: no inhibition | IC50 for inhibition of the HAR reaction ([3]; 0.1 mM NADH, 3.5 mM HAR, pH 7.5, 32 °C): does not inhibit; also recorded: no inhibition

[2H]C1C=CN(C2OC(COP(=O)(O)OP(=O)(O)OCC3OC(n4cnc5c(N)ncnc54)C(O)C3O)C(O)C2O)C=C1C(C)=O (stereo not drawn) [S-APADD, [4S-^2H]APADH]
KIE in the APAD(H/D):FeCN reaction [4]: ~6.5 | KIE in the APAD(H/D):HAR reaction [5]: ~3.5

Nc1ncnc2c1ncn2[C@@H]1O[C@H](CO)[C@@H](O)[C@H]1O [adenosine]
IC50 [1]: 10 mM | IC50 for inhibition of the FeCN reaction [2]: no inhibition ^b | IC50 for inhibition of the FeCN reaction ([2]; listed as Adenosine): no discernible inhibition | IC50 [3]: 7 mM
